From ChEMBL document CHEMBL2176950, “A frozen analogue approach to aminopyridinylimidazoles leading to novel and promising p38 MAP kinase inhibitors” (J Med Chem, 2012)
The source made the active and inactive calls. The calls are words filed in the database; no cut-off is given here.

Key:
[1] = target: T1, Mitogen-activated protein kinase 14 (Homo sapiens, UniProt Q16539); experiment: Ratio of SB203580 IC50 to compound IC50 for inhibition of p38alpha MAPK
Outline: (§1)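 p38 MAPK activity assay run by a previously published protocol. IC50 given as mean with SEM from three experiments. The activity coefficient is the IC50 of the SB203580 reference divided by the IC50 of the test compound.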

[2] = target: T1, Mitogen-activated protein kinase 14; experiment: Inhibition of p38alpha MAPK; outline: as §1
[3] = target: Mitogen-activated protein kinase 11 (Homo sapiens) (UniProt Q15759); experiment: Inhibition of MAPK11 assessed as residual activity at 1000 nM
Mitogen-activated protein kinase 11 (Homo sapiens), sequence (Q15759 whole entry): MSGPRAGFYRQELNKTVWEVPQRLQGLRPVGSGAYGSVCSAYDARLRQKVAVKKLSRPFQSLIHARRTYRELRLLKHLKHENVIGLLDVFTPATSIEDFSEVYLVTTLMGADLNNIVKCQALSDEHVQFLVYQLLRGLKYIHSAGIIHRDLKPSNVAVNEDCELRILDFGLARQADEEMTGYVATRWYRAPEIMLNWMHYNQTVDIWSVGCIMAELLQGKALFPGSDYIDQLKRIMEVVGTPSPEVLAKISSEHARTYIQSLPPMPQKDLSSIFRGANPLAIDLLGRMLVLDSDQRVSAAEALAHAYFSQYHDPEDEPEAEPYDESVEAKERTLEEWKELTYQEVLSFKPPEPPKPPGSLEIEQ

[4] = target: TRAF2 and NCK-interacting protein kinase (Homo sapiens) (UniProt Q9UKE5); experiment: Inhibition of KIAA0551 assessed as residual activity at 1000 nM
TRAF2 and NCK-interacting protein kinase (Homo sapiens), sequence (Q9UKE5 whole entry, looked up): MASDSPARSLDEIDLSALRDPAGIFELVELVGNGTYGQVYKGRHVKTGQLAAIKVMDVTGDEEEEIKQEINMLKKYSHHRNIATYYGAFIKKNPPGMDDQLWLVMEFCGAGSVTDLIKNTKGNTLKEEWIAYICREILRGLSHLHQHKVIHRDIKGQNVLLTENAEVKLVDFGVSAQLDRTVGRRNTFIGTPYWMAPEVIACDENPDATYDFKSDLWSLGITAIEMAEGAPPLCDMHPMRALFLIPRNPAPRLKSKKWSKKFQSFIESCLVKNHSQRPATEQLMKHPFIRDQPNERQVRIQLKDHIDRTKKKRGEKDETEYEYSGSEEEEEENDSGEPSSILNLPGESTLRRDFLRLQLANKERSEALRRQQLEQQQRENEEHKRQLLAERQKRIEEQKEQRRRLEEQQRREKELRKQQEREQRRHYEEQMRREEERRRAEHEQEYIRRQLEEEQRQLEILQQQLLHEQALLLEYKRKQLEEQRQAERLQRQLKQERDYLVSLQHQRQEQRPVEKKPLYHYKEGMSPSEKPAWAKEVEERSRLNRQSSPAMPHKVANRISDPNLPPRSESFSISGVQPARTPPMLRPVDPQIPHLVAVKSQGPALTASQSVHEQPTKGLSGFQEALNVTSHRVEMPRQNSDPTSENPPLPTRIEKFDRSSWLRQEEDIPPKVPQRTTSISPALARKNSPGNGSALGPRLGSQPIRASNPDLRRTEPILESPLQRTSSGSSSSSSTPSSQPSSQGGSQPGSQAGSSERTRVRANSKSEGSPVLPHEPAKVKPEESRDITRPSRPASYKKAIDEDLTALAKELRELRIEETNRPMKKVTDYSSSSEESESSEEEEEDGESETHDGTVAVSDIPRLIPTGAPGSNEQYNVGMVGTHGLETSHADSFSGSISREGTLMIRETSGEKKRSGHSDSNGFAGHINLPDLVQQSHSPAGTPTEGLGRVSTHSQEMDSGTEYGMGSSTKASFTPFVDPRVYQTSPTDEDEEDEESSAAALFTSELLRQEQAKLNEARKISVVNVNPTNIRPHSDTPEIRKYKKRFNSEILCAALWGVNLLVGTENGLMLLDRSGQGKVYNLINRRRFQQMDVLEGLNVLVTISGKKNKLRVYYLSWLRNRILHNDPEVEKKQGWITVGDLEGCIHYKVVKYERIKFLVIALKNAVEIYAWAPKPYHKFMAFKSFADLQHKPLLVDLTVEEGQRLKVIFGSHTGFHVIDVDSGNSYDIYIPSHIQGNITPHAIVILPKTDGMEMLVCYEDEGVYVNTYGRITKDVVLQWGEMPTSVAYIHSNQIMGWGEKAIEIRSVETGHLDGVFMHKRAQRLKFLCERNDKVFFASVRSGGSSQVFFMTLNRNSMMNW

[5] = target: T2, Serine/threonine-protein kinase 36 (Homo sapiens) (UniProt Q9NRP7); experiment: Inhibition of STK36 assessed as residual activity at 1000 nM
T2 sequence (whole entry): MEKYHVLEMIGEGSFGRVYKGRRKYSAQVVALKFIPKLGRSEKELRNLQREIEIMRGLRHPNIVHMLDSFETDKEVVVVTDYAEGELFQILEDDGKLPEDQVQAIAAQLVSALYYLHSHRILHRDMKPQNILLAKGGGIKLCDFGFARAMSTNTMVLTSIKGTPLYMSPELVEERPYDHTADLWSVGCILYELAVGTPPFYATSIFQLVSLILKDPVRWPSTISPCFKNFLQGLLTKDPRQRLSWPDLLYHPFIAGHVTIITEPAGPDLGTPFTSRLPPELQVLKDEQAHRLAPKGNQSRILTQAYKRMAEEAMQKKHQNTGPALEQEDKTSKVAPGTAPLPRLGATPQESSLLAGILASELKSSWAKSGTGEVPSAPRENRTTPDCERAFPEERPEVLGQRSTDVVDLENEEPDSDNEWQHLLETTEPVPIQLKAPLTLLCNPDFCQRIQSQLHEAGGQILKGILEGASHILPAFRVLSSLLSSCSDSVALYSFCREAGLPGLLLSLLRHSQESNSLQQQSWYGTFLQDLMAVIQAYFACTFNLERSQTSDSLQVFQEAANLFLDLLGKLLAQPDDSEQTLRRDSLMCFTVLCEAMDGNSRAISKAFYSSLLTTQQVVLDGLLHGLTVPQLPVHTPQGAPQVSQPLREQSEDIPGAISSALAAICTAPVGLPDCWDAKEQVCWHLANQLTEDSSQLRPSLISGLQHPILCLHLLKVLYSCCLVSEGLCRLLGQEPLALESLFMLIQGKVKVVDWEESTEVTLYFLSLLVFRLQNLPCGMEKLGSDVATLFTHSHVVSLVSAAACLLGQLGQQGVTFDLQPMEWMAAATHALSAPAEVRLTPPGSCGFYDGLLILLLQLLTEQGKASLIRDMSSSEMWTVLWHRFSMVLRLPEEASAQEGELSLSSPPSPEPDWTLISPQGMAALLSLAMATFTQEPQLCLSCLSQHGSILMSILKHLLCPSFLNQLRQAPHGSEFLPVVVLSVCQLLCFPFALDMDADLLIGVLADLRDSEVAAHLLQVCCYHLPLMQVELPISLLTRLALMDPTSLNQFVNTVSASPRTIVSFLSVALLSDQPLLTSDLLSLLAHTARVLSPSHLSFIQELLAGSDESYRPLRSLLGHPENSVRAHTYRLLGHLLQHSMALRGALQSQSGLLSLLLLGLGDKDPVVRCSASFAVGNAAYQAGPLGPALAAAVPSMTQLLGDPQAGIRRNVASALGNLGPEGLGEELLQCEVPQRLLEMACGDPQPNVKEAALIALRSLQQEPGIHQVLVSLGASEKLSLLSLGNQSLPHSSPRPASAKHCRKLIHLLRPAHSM

[6] = target: Proto-oncogene tyrosine-protein kinase Src (Homo sapiens) (UniProt P12931); experiment: Inhibition of SRC assessed as residual activity at 1000 nM
Proto-oncogene tyrosine-protein kinase Src (Homo sapiens), sequence (P12931 2-536 limits assumed): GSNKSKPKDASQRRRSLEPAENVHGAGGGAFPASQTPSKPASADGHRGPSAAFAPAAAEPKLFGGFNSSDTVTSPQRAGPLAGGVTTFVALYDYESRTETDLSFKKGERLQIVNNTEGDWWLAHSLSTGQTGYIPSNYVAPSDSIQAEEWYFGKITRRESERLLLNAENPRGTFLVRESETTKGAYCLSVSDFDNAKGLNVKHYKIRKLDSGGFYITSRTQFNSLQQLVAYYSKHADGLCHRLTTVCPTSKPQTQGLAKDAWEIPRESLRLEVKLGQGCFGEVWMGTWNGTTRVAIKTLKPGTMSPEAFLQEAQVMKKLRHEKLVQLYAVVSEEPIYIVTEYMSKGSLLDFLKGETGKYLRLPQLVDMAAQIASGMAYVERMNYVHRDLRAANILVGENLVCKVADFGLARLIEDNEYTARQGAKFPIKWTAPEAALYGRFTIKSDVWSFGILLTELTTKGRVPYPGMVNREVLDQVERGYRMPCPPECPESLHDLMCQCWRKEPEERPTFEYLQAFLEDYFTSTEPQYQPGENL

[7] = target: Receptor-interacting serine/threonine-protein kinase 2 (Homo sapiens) (UniProt O43353); experiment: Inhibition of RIPK2 assessed as residual activity at 1000 nM
Receptor-interacting serine/threonine-protein kinase 2 (Homo sapiens), sequence (O43353 whole entry): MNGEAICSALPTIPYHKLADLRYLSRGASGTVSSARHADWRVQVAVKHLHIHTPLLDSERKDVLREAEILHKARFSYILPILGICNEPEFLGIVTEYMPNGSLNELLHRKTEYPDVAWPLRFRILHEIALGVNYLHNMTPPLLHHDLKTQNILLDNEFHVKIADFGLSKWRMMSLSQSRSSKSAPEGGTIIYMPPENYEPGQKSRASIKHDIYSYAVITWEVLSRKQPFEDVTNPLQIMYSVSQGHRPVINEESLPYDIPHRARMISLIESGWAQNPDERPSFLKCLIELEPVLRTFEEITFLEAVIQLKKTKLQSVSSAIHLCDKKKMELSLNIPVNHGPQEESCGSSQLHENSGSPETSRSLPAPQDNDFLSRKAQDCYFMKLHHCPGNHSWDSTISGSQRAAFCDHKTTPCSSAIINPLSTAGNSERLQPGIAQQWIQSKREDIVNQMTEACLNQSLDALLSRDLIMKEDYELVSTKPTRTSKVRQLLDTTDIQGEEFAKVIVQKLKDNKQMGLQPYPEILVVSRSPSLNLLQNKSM

[8] = target: T1, Mitogen-activated protein kinase 14; experiment: Inhibition of MAPK14 assessed as residual activity at 1000 nM
[9] = target: T3, Cyclin-G-associated kinase (Homo sapiens) (UniProt O14976); experiment: Inhibition of GAK assessed as residual activity at 1000 nM
T3 sequence (whole entry): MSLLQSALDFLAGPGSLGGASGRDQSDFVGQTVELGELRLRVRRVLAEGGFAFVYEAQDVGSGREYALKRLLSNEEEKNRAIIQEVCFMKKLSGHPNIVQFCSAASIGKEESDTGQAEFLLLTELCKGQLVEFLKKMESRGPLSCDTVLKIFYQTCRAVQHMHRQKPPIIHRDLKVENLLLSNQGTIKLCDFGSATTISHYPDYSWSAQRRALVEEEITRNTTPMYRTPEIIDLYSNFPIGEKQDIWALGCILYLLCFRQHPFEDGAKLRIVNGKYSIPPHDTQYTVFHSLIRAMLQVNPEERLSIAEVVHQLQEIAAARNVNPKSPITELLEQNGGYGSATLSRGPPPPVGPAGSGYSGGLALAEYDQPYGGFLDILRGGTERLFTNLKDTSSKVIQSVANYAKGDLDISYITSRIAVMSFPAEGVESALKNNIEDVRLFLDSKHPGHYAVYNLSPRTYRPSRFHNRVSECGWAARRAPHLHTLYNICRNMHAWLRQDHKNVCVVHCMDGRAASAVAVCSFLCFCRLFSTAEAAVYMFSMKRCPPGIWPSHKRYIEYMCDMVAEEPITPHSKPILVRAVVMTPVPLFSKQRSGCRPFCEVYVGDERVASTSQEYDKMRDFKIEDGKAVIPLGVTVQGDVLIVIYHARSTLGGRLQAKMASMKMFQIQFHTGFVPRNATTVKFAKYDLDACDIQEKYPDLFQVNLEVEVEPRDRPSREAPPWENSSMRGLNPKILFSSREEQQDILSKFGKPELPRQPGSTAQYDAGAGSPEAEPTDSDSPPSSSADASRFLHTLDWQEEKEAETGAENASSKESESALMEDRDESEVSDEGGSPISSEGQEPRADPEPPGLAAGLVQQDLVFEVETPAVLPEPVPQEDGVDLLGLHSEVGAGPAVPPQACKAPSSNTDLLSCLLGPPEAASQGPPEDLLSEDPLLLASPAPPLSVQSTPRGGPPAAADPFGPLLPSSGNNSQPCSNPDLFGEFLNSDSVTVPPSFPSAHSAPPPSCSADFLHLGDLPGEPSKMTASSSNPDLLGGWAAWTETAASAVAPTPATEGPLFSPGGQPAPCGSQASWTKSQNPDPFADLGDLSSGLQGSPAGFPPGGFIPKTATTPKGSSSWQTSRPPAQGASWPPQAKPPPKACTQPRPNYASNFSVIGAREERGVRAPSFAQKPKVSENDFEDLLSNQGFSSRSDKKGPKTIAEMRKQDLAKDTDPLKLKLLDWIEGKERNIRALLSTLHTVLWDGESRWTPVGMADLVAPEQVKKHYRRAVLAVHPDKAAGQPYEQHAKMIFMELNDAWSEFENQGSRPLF

[10] = target: Protein-tyrosine kinase 6 (Homo sapiens) (UniProt Q13882); experiment: Inhibition of PTK6 assessed as residual activity at 1000 nM
Protein-tyrosine kinase 6 (Homo sapiens), sequence (Q13882 whole entry, looked up): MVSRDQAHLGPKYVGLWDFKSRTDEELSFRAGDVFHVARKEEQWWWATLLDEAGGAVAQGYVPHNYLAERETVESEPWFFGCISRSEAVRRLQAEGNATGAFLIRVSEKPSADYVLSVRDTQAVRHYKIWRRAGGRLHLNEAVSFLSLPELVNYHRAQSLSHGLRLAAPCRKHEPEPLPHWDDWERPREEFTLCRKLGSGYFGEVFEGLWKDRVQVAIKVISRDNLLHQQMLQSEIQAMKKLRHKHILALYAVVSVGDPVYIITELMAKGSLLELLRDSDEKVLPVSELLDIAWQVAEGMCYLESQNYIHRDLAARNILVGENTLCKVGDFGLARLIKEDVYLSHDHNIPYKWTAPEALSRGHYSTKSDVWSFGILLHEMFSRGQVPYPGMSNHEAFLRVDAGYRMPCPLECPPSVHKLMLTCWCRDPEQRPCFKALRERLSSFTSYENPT

[11] = target: Mitogen-activated protein kinase 9 (Homo sapiens) (UniProt P45984); experiment: Inhibition of JNK2 assessed as residual activity at 1000 nM
Mitogen-activated protein kinase 9 (Homo sapiens), sequence (P45984 whole entry, looked up): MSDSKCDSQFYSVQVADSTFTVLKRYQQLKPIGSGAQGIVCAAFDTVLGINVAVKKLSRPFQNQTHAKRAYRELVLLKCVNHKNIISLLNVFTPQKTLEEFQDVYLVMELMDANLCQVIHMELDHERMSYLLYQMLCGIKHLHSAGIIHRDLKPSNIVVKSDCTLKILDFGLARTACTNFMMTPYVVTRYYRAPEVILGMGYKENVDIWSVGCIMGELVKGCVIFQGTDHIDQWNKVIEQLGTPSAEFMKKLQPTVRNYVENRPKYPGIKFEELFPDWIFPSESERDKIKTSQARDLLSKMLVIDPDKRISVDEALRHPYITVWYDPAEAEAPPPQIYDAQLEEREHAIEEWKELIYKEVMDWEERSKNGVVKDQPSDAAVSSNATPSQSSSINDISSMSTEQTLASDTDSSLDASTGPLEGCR

[12] = target: Mitogen-activated protein kinase 10 (Homo sapiens) (UniProt P53779); experiment: Inhibition of JNK3 assessed as residual activity at 1000 nM
Mitogen-activated protein kinase 10 (Homo sapiens), sequence (P53779 whole entry): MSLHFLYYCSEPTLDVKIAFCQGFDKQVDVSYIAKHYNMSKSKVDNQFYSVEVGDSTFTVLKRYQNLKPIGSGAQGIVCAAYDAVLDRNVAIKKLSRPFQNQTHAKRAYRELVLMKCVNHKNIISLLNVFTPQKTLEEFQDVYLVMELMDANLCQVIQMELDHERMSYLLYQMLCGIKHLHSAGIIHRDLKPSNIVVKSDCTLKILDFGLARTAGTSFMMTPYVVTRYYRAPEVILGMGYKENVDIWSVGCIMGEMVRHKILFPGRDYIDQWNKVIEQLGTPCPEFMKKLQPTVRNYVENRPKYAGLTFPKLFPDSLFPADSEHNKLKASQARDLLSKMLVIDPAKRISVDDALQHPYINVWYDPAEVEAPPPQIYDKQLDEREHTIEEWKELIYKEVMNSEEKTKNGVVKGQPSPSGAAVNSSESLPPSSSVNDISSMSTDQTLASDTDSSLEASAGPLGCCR

[13] = target: Mitogen-activated protein kinase 8 (Homo sapiens) (UniProt P45983); experiment: Inhibition of JNK1 assessed as residual activity at 1000 nM
[14] = target: Tyrosine-protein kinase FRK (Homo sapiens) (UniProt P42685); experiment: Inhibition of FRK assessed as residual activity at 1000 nM
Tyrosine-protein kinase FRK (Homo sapiens), sequence (P42685 whole entry): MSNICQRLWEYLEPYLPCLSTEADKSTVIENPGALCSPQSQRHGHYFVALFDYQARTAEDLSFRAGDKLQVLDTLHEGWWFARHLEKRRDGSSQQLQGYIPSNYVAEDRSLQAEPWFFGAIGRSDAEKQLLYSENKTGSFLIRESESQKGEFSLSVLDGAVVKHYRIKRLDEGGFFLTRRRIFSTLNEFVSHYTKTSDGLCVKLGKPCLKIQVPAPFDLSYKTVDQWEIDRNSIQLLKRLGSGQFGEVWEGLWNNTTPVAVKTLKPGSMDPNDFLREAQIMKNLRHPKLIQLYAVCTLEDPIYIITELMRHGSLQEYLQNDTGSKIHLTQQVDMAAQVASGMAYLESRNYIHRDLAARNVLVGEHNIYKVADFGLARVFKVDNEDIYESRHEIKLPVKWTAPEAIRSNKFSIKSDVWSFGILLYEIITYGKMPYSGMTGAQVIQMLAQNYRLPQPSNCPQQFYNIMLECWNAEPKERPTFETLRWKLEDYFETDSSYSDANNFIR

[15] = target: T4, Mitogen-activated protein kinase 12 (Homo sapiens) (UniProt P53778); settings: 1000 nM
T4 sequence (whole entry): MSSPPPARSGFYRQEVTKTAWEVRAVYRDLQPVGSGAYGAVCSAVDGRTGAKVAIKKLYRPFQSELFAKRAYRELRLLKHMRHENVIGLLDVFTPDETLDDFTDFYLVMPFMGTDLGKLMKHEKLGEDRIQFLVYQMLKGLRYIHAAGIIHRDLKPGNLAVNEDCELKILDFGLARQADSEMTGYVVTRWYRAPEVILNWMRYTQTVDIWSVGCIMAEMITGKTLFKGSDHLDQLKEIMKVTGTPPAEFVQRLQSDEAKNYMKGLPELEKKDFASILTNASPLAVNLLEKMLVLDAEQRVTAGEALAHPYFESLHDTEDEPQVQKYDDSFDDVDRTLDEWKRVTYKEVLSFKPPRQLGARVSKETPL

T1 sequence (Q16539 whole entry): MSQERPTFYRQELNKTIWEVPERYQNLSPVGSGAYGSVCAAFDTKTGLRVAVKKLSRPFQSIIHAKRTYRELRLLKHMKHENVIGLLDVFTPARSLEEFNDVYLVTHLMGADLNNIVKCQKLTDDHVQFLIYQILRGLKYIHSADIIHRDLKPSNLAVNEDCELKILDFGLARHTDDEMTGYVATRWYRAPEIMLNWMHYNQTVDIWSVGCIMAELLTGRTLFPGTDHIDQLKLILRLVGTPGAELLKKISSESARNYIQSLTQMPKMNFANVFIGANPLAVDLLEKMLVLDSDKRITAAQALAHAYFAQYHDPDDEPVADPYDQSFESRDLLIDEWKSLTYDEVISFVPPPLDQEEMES

SMILES | Ratio IC50 [1] | IC50 [2] [nM] | other results
Fc1ccc(-c2nc(-c3ccccc3)[nH]c2-c2ccnc3[nH]c(C4CCCCC4)cc23)cc1 | 2.07 | – | –
COCn1c(-c2ccccc2)nc(-c2ccc(F)cc2)c1-c1ccnc2[nH]ccc12 | 0.18 | 451 | –
Fc1ccc(-c2nc(-c3ccccc3)[nH]c2-c2ccnc3[nH]c4ccccc4c23)cc1 | 0.55 | – | –
COc1ccc(-c2nc(-c3ccnc4[nH]c(-c5ccccc5)cc34)c(-c3ccc(F)cc3)[nH]2)cc1 | – | 70 | –
Fc1ccc(-c2[nH]c(-c3ccccc3)nc2-c2ccnc3[nH]c(C4CCCCC4)cc23)cc1 | – | 15 | –
Fc1ccc(-c2[nH]c(-c3ccccc3)nc2-c2ccncc2)cc1 | 0.33 | – | –
Fc1ccc(-c2[nH]c(-c3ccccc3)nc2-c2ccnc3[nH]c4ccccc4c23)cc1 | – | 153 | –
Fc1ccc(-c2nc(-c3ccccc3)[nH]c2-c2ncnc3[nH]cnc23)cc1 | 0.1 | 740 | –
Oc1ccc(-c2nc(-c3ccc(F)cc3)c(-c3ccncc3)[nH]2)cc1 | – | – | inhibition [10]: Active; inhibition [11]: Active; inhibition [12]: Active; inhibition [13]: Active; inhibition [14]: Active; inhibition [3]: Active; inhibition [4]: Active; inhibition [5]: Active; inhibition [7]: Active; inhibition [8]: Active; inhibition [9]: Active; inhibition [15]: Active
Fc1ccc(-c2nc(-c3ccccc3)[nH]c2-c2ncnc3[nH]ccc23)cc1 | 0.03 | 2600 | –
Fc1ccc(-c2nc(-c3ccccc3)[nH]c2-c2ccnc3[nH]c(Cc4ccccc4)cc23)cc1 | 0.07 | 345 | –
COc1cc(-c2nc(-c3ccc(F)cc3)c(-c3ccnc4[nH]c(-c5ccccc5)cc34)[nH]2)cc(OC)c1OC | 0.12 | – | –
Fc1ccc(-c2[nH]c(-c3ccccc3)nc2-c2ccnc3[nH]ccc23)cc1 | – | 108 | –
Fc1ccc(-c2[nH]c(-c3ccccc3)nc2-c2ccnc3[nH]c(-c4ccccc4)cc23)cc1 | – | 16 | –
COCn1c(-c2ccccc2)nc(-c2ccc(F)cc2)c1-c1ncnc2[nH]cnc12 | 0.01 | 2990 | –
COc1cc(-c2nc(-c3ccnc4[nH]c(-c5ccccc5)cc34)c(-c3ccc(F)cc3)[nH]2)cc(OC)c1OC | – | 290 | –
Fc1ccc(-c2nc(-c3ccccc3)[nH]c2-c2ccnc3[nH]ccc23)cc1 | 0.47 | – | –

Second part, led by results:

Ratio IC50 [1] | IC50 [2] [nM] | SMILES | other results
4.75 | – | C[S+]([O-])c1ccc(-c2nc(-c3ccc(F)cc3)c(-c3ccnc4[nH]c(-c5ccccc5)cc34)[nH]2)cc1 (stereo not given) | –
3.46 | 11 | CS(=O)(=O)c1ccc(-c2nc(-c3ccc(F)cc3)c(-c3ccnc4[nH]c(-c5ccccc5)cc34)[nH]2)cc1 | –
– | 8 | C[S+]([O-])c1ccc(-c2nc(-c3ccnc4[nH]c(-c5ccccc5)cc34)c(-c3ccc(F)cc3)[nH]2)cc1 (stereo not given) | –
19.7 | – | Oc1ccc(-c2nc(-c3ccc(F)cc3)c(-c3ccnc4[nH]c(-c5ccccc5)cc34)[nH]2)cc1 | Activity [3]: 2.5%; Activity [4]: 17%; Activity [5]: 4.8%; Activity [6]: 28%; Activity [7]: 3.2%; Activity [8]: 8.9%; Activity [9]: 7.7%
2.38 | – | Fc1ccc(-c2nc(-c3ccccc3)[nH]c2-c2ccnc3[nH]c(-c4ccccc4)cc23)cc1 | –
0.67 | – | COc1ccc(-c2nc(-c3ccc(F)cc3)c(-c3ccnc4[nH]c(-c5ccccc5)cc34)[nH]2)cc1 | –
– | 39 | CSc1ccc(-c2nc(-c3ccnc4[nH]c(-c5ccccc5)cc34)c(-c3ccc(F)cc3)[nH]2)cc1 | –
0.97 | – | CSc1ccc(-c2nc(-c3ccc(F)cc3)c(-c3ccnc4[nH]c(-c5ccccc5)cc34)[nH]2)cc1 | –
– | 3 | Oc1ccc(-c2nc(-c3ccnc4[nH]c(-c5ccccc5)cc34)c(-c3ccc(F)cc3)[nH]2)cc1 | –
